Test results published in ChEMBL document CHEMBL4368889, “Synthesis and evaluation of novel purple acid phosphatase inhibitors” (Medchemcomm, 2019).

What was measured:
Sus scrofa = organism: Sus scrofa; assay: Uncompetitive inhibition of fully reduced pig PAP using pNPP as substrate by UV-vis spectrophotometric analysis
In short: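 Pig PAP purified from the uterine fluid of a pregnant sow. Assays ran at pH 4.9 in 0.1 M sodium acetate with 25% DMSO, at 25 °C. pNPP was 1–12.5 mM (six levels) and inhibitor 50–300 μM. Rates were read at 405 nm. Kiuc came from a general inhibition equation fit.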

[1] = target: T1, Fe(3+)-Zn(2+) purple acid phosphatase (Phaseolus vulgaris) (UniProt P80366); assay: Competitive inhibition of red kidney bean PAP using pNPP as substrate by UV-vis spectrophotometric analysis
T1 sequence (whole entry): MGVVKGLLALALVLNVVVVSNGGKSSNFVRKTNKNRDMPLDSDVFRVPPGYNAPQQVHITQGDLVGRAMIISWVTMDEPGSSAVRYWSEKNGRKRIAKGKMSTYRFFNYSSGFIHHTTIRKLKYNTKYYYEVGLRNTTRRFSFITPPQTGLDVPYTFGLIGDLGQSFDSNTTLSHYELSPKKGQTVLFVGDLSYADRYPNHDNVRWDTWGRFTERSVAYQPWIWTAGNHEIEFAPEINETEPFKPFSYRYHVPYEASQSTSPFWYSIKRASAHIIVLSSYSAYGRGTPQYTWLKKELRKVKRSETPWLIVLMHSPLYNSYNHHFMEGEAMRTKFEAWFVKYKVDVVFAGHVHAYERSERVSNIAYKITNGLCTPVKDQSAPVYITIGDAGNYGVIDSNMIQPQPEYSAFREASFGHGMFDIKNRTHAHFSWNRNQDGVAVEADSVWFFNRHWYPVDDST
In short: (§1)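 Red kidney bean (Phaseolus vulgaris) PAP purified from the beans and used at 7.4 nM. Assays ran at pH 4.9 in 0.1 M sodium acetate with 25% DMSO, at 25 °C. Substrate was pNPP at 1, 3, 5, 7.5, 10 and 12.5 mM, with inhibitor at 50–300 μM. Product formation was read at 405 nm. Kic and Kiuc came from non-linear regression to the general inhibition equation.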

[2] = Inhibition of pig PAP; parameters: species or system Sus scrofa
[3] = target: T2, Fe(3+)-Zn(2+) purple acid phosphatase (Phaseolus vulgaris, UniProt P80366); assay: Inhibition of red kidney bean PAP
T2 sequence (P80366 whole entry): T1 sequence (whole entry)
In short: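 PAP purified from Phaseolus vulgaris beans, used at 7.4 nM in 0.1 M sodium acetate pH 4.9 with 25% DMSO at 25 °C. pNPP substrate at 1, 3, 5, 7.5, 10 and 12.5 mM, inhibitor 50–300 μM. Product formation read at 405 nm. Kic and Kiuc came from a non-linear regression to the general inhibition equation.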

[4] = target: T1, Fe(3+)-Zn(2+) purple acid phosphatase (Phaseolus vulgaris); assay: Uncompetitive inhibition of red kidney bean PAP using pNPP as substrate by UV-vis spectrophotometric analysis; in short: as §1

Row | Compound | Kiuc (Sus scrofa) [µM] | Kic [1] [µM] | Ki [2] [µM] | Ki [3] [µM] | Kiuc [4] [µM]
1 | O=C(O)c1cn(Cc2ccc(Cl)cc2)nn1 | 103 | 1070 | – | – | –
2 | O=C(O)c1cn(Cc2ccccc2Cl)nn1 | 276 | 438 | – | – | –
3 | O=C(O)c1cn(Cc2cccc3ccccc23)nn1 | 184 | 2280 | – | – | –
4 | COc1ccc(Cn2cc(C(=O)O)nn2)cc1 | 48 | – | – | – | –
5 | VANADATE ION | – | – | 40 | 30 | –
6 | Cc1ccc(Cn2cc(C(=O)O)nn2)cc1 | 76 | 951 | – | – | –
7 | CC(=O)c1sc(C)nc1-c1ccc(C)cc1 | – | – | 42 | 340 | –
8 | O=P(O)(O)O [PHOSPHORIC ACID] | – | – | 2000 | 2000 | –
9 | O=C(O)c1cn(Cc2ccccc2)nn1 | 23 | – | – | – | 963
